Jurkat NFkB inh = inhibitors of the PMA/ionomycin-induced NF-kB reporter in Jurkat cells. hit rate 0.53% among 330,000. PMA/ionomycin-induced NF-kB luciferase reporter, luminescence. inhibition, % at 4 µM. AID 435003; in the data active = inhibition above about 50%
NR2E3 ag-1 = NR2E3 (human) agonism. GST-NR2E3/biotin-RetCOR TR-FRET, 1536-well. Q9Y5X4. inhibition of corepressor binding, % at 4.78 µM. hit rate 0.12% among 320,000;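 active = percent inhibition above the cutoff of mean plus 3 SD of all tested compounds, set per screening campaign, cut at about 20% in these data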;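 also: 0% = DMSO wells and 100% = biotin wells as full block of FRET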
Target sequence (Q9Y5X4 whole entry, looked up): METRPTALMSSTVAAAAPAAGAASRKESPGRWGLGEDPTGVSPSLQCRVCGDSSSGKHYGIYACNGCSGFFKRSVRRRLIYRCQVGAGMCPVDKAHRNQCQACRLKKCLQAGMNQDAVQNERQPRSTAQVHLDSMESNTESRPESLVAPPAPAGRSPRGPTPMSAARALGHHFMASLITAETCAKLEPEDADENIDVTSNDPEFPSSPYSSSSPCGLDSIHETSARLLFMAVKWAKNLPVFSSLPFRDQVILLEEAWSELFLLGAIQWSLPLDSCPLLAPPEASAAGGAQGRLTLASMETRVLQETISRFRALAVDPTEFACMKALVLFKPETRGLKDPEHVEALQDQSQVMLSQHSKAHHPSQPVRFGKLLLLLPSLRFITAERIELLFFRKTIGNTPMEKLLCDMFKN
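Assay system: NR2E3–RetCOR corepressor complex. Quantity: 1.35 nM GST-NR2E3. Buffer or medium: pH 7.5 Tris-based buffer. Reagent: biotinylated RetCOR corepressor at 7 nM final. Schedule: 5 h at 4 °C. Detection: TR-FRET, emission read at 617 and 671 nm. Replicates: one well per compound, singlicate testing.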
FGF22 binding-1 = binders of recombinant human FGF22 by thermal shift; activity (Tm shift, normalised), % at 9.99 µM; hit rate 1.5% among 340,000; SYPRO orange fluorescence; percent of sucrose octasulfate shift, DMSO zero;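 active = mean Tm shift, scaled 0 neutral to 100 positive control, at about 1.3% or above, every replicate too, limit read from the data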
Target sequence (Q9HCT0 whole entry, looked up): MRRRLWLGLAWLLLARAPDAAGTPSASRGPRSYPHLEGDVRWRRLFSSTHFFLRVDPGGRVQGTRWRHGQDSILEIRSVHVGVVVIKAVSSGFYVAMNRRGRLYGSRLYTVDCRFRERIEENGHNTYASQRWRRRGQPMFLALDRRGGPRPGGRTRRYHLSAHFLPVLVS
miR122 inh = miR-122 inhibition in Huh7 cells; hit rate 0.3% among 340,000; Huh7 miR-122 Renilla luciferase sensor, 48 h; neutral wells = 0, positive control = 100; activation (reporter increase), % at 12.5 µM; AID 602342;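 active = mean replicate activation score at least 90 and every replicate individually at or above 90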;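 also: higher luciferase means less miR-122 activity so hits act as miR-122 inhibitors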
NR2E3 ag-2 = agonists of human NR2E3 nuclear receptor | Q9Y5X4 | CHO-S Gal4-NCOR/VP16-NR2E3 two-hybrid, luciferase | inhibition of corepressor binding, % at 3.98 µM | hit rate 0.35% among 360,000 | AID 602229;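 active = inhibition above the mean of all tested compounds plus 3 SD, cut at about 70% in these data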;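 also: 0% = DMSO with NR2E3 transfected cells and 100% = cells lacking NR2E3 construct; higher means lower luciferase signal from less NR2E3 corepressor binding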
697 NFkB inh = lowers PMA/ionomycin-induced NF-kB signal in 697 B cells; hit rate 0.33% among 330,000; inhibition, % at 4 µM; 697 B-cell NF-kB luciferase reporter, 16 h; in the data active = inhibition above about 35%
FGF22 binding-2 = binds human FGF22 shifting its melting temperature; hit rate 2% among 1,000; thermal shift activity, °C (ΔTm) at 38 µM; shares compounds with FGF22 binding-1; recombinant FGF22 thermal shift, SYPRO orange fluorescence; AID 720646;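 active = fitted rise in melting shift crosses a set limit at or below the top valid dose tested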
FGF22 TSA DP = binds human FGF22 shifting its melting temperature. shares compounds with FGF22 binding-1. Thermal shift assay, SYPRO orange, melting temperature shift. Tm shift (activity), % at 38 µM. 50 tested, under 10 active;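 active = compounds whose fitted dose curve of melting temperature shift rises past a set threshold within the tested doses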
SYPRO no-protein = compound-only SYPRO artifact for FGF22 binders. shares compounds with FGF22 binding-1. compound-only SYPRO orange thermal shift counter-screen, no protein. AC50, µM (series often up to 38 µM). hit rate 2% among 1,000. AID 743019;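 active = rising signal whose fitted curve reaches the 0.54 level within the top valid dose, showing a melting point, actives reach about 13 µM in these data; inactive = the rest, including activity in the opposite direction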; also: value is where the raw curve crosses a fixed level and not half-maximal
The depositor's hits bear a star; i = inactive; . = not tested or not shown; [ ] = another dose, or the depositor's remark. Most compounds without a hit are left out; they make up all but 2.2% or so of the library.

SMILES	Jurkat NFkB inh	NR2E3 ag-1	FGF22 binding-1	miR122 inh	NR2E3 ag-2	697 NFkB inh	FGF22 binding-2	SYPRO no-protein	others
CCc1cc(CNC(=O)CC2C(=O)NCCN2Cc2c(F)cccc2Cl)on1 (centres undefined)	3	3	0	1	15	21	.	.
C[C@@H]1CN([C@H](C)CO)S(=O)(=O)c2ccc(-c3cncnc3)cc2O[C@@H]1CN(C)C(=O)CN(C)C	.	.	15*	-7[16.7 µM]	.	.	0.11	i
CC(=O)Oc1ccc(C(=O)Nc2ccccc2C(=O)N2CCCCC2)cc1	-5	1	1.8*	-9	-14	7	0.15	i
C[C@@H]1CN([C@@H](C)CO)C(=O)c2cc(NC(=O)Cc3cn(C)c4ccccc34)ccc2O[C@H]1CN(C)S(C)(=O)=O	.	.	2.6*	5[16.7 µM]	.	.	0.11[42 µM]	i
O=C(NCC1CCCO1)C(c1cccs1)N(C(=O)Cn1nnc(-c2cccs2)n1)C1CCCC1 (centres undefined)	19	0	.	53	-17	8	.	.
Cn1cnc(S(=O)(=O)N2C[C@@H](O)COC[C@H]3O[C@@H](CC(=O)NC4CCC4)CC[C@@H]32)c1	.	.	0	5[16.7 µM]	.	.	.	.
C[C@@H]1CN([C@H](C)CO)C(=O)c2cc(NS(=O)(=O)c3ccccc3)ccc2O[C@@H](C)CCCCO[C@@H]1CN(C)S(=O)(=O)c1ccccc1	.	.	-1	-5[16.7 µM]	.	.	.	.
Cc1noc(NC(=O)c2cccc(Cl)c2Cl)c1C#N	17	-4	1.3*	.	-3	3	-0.1	i
Cc1ccc(S(=O)(=O)N2C[C@H](O)COC[C@H]3O[C@H](CC(=O)NCc4ccc(Cl)c(Cl)c4)CC[C@@H]32)cc1	.	.	1.4*	-8[16.7 µM]	.	.	0.016[42 µM]	i	FGF22 TSA DP=0
CN(C)C(=O)[C@H]1[C@H](CO)[C@H]2Cn3c(cccc3=O)[C@@H]1N2CC1CCCCC1	.	.	0	-2[16.7 µM]	.	.	.	.
CN1/C(=C\C(=O)c2cccnc2)C(C)(C)c2ccccc21	-26	1	1	.	-36	-31	.	.
COc1cccc(S(=O)(=O)N2C[C@H](O)COC[C@@H]3O[C@H](CC(=O)N4CCOCC4)CC[C@H]32)c1	.	.	0	1[16.7 µM]	.	.	.	.
O=C(CNC(=O)c1cccc(Br)c1)N/N=C/c1cc(Br)cc(Br)c1O	-4	3	1.7*	2	-40	-28	-0.14	i
C[C@H](CO)N1C[C@H](C)[C@H](CN(C)CC2CCCCC2)Oc2ccc(NS(=O)(=O)c3ccc(Cl)cc3)cc2CC1=O	.	.	.	-4[16.7 µM]	.	.	.	.
COc1ccc(OC(C)C(=O)N(C)Cc2nc(-c3cccc(C)c3)no2)cc1 (centres undefined)	5	3	1.6*	-1	-10	-17	-0.051	i
COC(=O)c1ccc(N=Cc2c(C(F)(F)F)[nH]n(C)c2=O)cc1	6	-4	1	-2	-34	6	.	.
C[C@H](CO)N1C[C@H](C)[C@@H](CN(C)CC2CC2)OCCCC[C@H](C)Oc2ccc(NS(=O)(=O)c3ccc(F)cc3)cc2C1=O	.	.	0	-1[16.7 µM]	.	.	.	.
CCOC(=O)c1c(C)oc2cc(Br)c(O)c(Br)c12	-3	2	1.4*	-4	-74	9	0.025	i
CO[C@H]1CN(C)C(=O)c2cc(NS(=O)(=O)c3cn(C)cn3)ccc2OC[C@H](C)N(Cc2cccc(F)c2)C[C@@H]1C	.	.	0	.	.	.	.	.
Cc1ccc(S(=O)(=O)/N=C/N(C)C)cc1	-4	4	.	-2	-36	9	.	.
CC(C)c1c(C(=O)N/N=C/c2c[nH]c3ccccc23)nnn1-c1nonc1N	-4	12	2.3*	-8	23	-8	.	i	FGF22 TSA DP=1
Cn1c(=O)c2c(-c3ccccc3)n(-c3cc([N+](=O)[O-])ccc3O)cc2n(C)c1=O	.	.	1.4*	-13	-6	.	-0.13	i
OC[C@@H]1[C@H](c2ccc(-c3ccc(F)cc3)cc2)[C@H]2CN(Cc3ccccn3)CCCCN12	.	.	0	5[16.7 µM]	.	.	.	.
N#C/C(=C\c1ccc(N2CCOCC2)c([N+](=O)[O-])c1)c1nc2ccccc2[nH]1	-20	-2	1.7*	.	-27	-14	-0.052	i
COCC(=O)Nc1ccc2c(c1)OC[C@@H](C)N(C)C[C@H](C)[C@@H](OC)CN(C)C2=O	.	.	31*	-8[16.7 µM]	.	.	0.094	i
SMILES	Jurkat NFkB inh	NR2E3 ag-1	FGF22 binding-1	miR122 inh	NR2E3 ag-2	697 NFkB inh	FGF22 binding-2	SYPRO no-protein	others
Clc1ccc(Nc2ccc(NCc3ccccc3)nn2)cc1	-28	-2	2.3*	.	-19	-4	0.014	i	FGF22 TSA DP=0
Cc1ccc(CN2CCNC(=O)C2CC(=O)N(C)C2CCCCC2)cc1 (centres undefined)	11	-1	1.5*	1	-16	-3	0.1	i
COC(=O)c1cn(NC(=O)Cc2ccccc2OC)c(=O)c2ccccc12	-6	4	2.1*	14	17	-11	0.046	i
O=C(C[C@H]1CC[C@H]2[C@@H](COC[C@@H](O)CN2S(=O)(=O)c2cccc(F)c2)O1)Nc1ccc(-c2ccccc2)cc1	.	.	3.3*	2[16.7 µM]	.	.	0.062	i
COc1cccc(C2=CC(=O)C[C@H](c3ccc4c(c3)OCO4)C2)c1	11	3	.	2	-10	5	.	.
COc1ccc2cc3cc(C(=O)NCCN4CCc5ccccc5C4)sc3nc2c1	-58	-4	0	.	-6	-82	.	.
O=C(O)c1ccc(/C=N/n2cc(-c3ccccc3)[nH]c2=S)cc1	-9	-2	0	7	-8	4	.	.
COc1ccc(C(=O)N/C(=C\c2ccc(Cl)cc2)C(=O)NCCN2CCOCC2)cc1	.	.	0	-3	-4	.	.	.
O=S(=O)(c1cccc2cccnc12)N1CCN(Cc2ccccc2)CC1	-5	-6	1.4*	.	3	13	0.17	i
CCC(=O)Nc1ccc2c(c1)C(=O)N(C)C[C@H](OC)[C@@H](C)CN(Cc1ccccc1F)[C@H](C)CO2	.	.	0	.	.	.	.	.
COc1ccc2o/c(=N\O)c(C(=O)Nc3ccc(C)cc3)cc2c1	.	.	2.3*	.	-24	.	0.091	i
C[C@H](CO)N1C[C@H](C)[C@H](CN(C)C(=O)Nc2cccc3ccccc23)Oc2ncc(C#Cc3ccc(F)cc3)cc2C1=O	.	.	-1	.	.	.	.	.
CNC[C@@H]1Oc2ncc(-c3cccc(C(=O)N(C)C)c3)cc2C(=O)N([C@H](C)CO)C[C@@H]1C	.	.	0	-13[16.7 µM]	.	.	.	.
CNC(=O)C[C@@H]1CC[C@H]2[C@@H](COC[C@H](O)CN2S(=O)(=O)c2ccc(Oc3ccccc3)cc2)O1	.	.	0	-8[16.7 µM]	.	.	.	.

Compound activity deposited in PubChem by several laboratories.
